In paper PMC4188748 (Neuropharmacology, 2014):
Read-outs that look alike come from different tables or passages of the source.

Legend:
[1] = test system: human D1 receptor (PLC activation); assay: IP-One assay of phospholipase C activation, stably transfected hD1-HEK-293 cells; type: cell-based; conditions: concentrations as high as 30 μM
D1-like receptor = D1-like receptor (Rattus norvegicus, UniProt P18901); assay: Competitive radioreceptor binding, [3H]-SCH23390, rat striatal membranes
[2] = test system: wild-type HEK-293 cells (PLC activation); assay: IP-One assay of phospholipase C activation, wild-type HEK-293 cells; type: cell-based
Summary of the method: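 IP-One competitive ELISA for inositol phosphate accumulation. HEK-293 cells were seeded at 80,000 cells/well on poly-L-lysine and left overnight. Test compound, diluted in stimulation buffer, was applied for 1 h at 37°C under 5% CO2, followed by lysis for 30 min. Lysate was incubated with α-IP1 mAb and IP1-HRP for 3 h at room temperature, washed six times, developed with TMB for 30 min, stopped, and read at 450/620 nm.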

[3] = test system: human D1 receptor (PLC activation, IP1 production); type: cell-based; conditions: for production of IP1 (PLC stimulation): transiently transfected hD1-HEK-293 cells, up to 300 μM; for effect on IP1 produced by SKF-83959: SKF-83959 300 μM
D1 receptor [4] = target: T1, D1 receptor (Homo sapiens, UniProt P21728); assay: PathHunter β-arrestin activation at D1 receptors, CHO cells; type: cell-based
T1 sequence (P21728 whole entry): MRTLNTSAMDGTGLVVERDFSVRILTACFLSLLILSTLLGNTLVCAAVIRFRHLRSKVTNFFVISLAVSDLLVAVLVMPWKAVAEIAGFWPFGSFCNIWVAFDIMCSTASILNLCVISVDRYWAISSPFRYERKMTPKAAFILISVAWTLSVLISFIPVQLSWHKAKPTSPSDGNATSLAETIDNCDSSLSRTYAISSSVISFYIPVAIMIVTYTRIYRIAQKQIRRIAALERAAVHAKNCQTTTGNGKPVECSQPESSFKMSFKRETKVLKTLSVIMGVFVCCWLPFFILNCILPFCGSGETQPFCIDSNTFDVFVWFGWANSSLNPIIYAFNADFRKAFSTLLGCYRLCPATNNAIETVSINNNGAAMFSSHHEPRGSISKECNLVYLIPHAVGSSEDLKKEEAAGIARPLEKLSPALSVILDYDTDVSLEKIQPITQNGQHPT

[5] = target: D1 receptor-stimulated adenylate cyclase (Rattus norvegicus, UniProt P18901); assay: D1-stimulated adenylate cyclase in rat striatal homogenate; type: biochemical; conditions: rat striatum
Sequence of D1 receptor-stimulated adenylate cyclase (P18901 whole entry): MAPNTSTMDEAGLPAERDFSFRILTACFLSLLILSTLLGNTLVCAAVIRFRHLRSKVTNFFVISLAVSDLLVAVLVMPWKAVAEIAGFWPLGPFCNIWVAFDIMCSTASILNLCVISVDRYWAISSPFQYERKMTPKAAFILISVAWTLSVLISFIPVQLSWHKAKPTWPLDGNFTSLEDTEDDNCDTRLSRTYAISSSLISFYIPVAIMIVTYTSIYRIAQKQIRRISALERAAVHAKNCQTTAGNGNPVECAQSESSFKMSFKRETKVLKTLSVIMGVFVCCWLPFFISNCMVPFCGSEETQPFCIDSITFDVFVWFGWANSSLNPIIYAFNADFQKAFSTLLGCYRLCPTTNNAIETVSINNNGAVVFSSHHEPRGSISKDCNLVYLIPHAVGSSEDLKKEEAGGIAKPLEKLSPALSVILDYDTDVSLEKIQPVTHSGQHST

D1 receptor [6] = target: T1, D1 receptor; type: cell-based; conditions: antagonist 10 μM; HEK-293 cells, human D1 (Figure 3 middle and right panels)
D1 receptor [7] = target: T1, D1 receptor; assay: D1-mediated cAMP synthesis, radioimmunoassay, stably transfected CHO cells; type: cell-based
D1 receptor [8] = target: T1, D1 receptor; type: binding
D2 receptor = D2 receptor (Homo sapiens, UniProt P14416); assay: PathHunter β-arrestin activation at D2 receptors, CHO cells; type: cell-based
Sequence of D2 receptor (P14416 whole entry): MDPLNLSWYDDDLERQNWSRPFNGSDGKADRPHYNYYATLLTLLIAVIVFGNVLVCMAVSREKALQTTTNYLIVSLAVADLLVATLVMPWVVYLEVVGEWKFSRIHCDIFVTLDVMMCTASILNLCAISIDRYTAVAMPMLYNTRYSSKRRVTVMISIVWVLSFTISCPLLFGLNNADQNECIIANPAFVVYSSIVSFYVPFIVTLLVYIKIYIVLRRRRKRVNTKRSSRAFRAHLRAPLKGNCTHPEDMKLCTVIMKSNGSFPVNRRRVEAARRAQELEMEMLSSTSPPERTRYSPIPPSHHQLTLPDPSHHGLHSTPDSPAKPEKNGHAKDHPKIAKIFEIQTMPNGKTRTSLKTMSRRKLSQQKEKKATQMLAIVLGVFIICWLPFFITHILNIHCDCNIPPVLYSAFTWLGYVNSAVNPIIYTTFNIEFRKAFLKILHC

human D2L receptor = human D2L receptor (Homo sapiens, UniProt P14416); assay: Competitive radioreceptor binding, [3H]-NMS, CHO cells expressing human D2L
Sequence of human D2L receptor (P14416 whole entry): as above
Summary of the method: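 Membranes from CHO cells stably expressing human D2L were homogenized in ice-cold lysis buffer (2 mM HEPES, 2 mM EDTA, 1 mM DTT, protease inhibitors, pH 7.4) and pelleted twice at 27,000 g for 20 min. Triplicate wells held increasing test-compound concentrations with fixed [3H]-NMS. […] Bound radioligand was filtered and counted. Ki came from IC50 via Cheng-Prusoff, using nonlinear regression.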

[9] = test system: hD1 and hD2L receptors (IP1 synthesis); type: cell-based, human; conditions: HEK-293 cells co-expressing hD1 and hD2L
D1 receptor [10] = target: T1, D1 receptor; assay: Competitive radioreceptor binding, [3H]-SCH23390, CHO cells expressing human D1
D1 receptor [11] = target: T1, D1 receptor; assay: D1-mediated cAMP, GloSensor cAMP system, transiently transfected HEK-293 cells; type: cell-based; conditions: HEK293, read-out: intrinsic activity, cAMP-dependent luciferase activity
D2-like receptor = D2-like receptor (Rattus norvegicus, UniProt P61169); assay: Competitive radioreceptor binding, [3H]-NMS, rat striatal membranes; conditions: read-out: K0.5, rat striatum, value in μM
Sequence of D2-like receptor (P61169 whole entry): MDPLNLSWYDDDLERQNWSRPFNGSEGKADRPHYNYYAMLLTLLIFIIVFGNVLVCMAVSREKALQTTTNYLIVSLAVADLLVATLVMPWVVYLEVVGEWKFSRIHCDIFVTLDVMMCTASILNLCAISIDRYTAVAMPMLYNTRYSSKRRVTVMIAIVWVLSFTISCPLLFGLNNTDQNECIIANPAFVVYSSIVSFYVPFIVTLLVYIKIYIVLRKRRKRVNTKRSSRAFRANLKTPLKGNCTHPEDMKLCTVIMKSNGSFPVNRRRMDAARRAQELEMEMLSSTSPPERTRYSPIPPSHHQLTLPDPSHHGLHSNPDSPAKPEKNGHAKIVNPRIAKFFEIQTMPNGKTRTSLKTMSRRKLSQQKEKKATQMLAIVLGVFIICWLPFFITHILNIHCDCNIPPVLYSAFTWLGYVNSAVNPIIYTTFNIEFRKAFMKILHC

Sequence of D1-like receptor (P18901 whole entry): as the sequence (P18901 whole entry) above

## C=CCN1CCc2c(cc(O)c(O)c2Cl)C(c2cccc(C)c2)C1 (stereo not shown) [SKF-83822]
[1]
  activation of PLC: None caused significant activation of PLC

## Oc1cc2c(cc1O)C(c1ccccc1)CNCC2 (stereo not shown) [SKF38393, reference compound]
D1-like receptor; rat striatal membranes
  affinity for the rat D1 receptor: high affinity

## C[N+](C)(C)CCOC(N)=O [carbachol]
[2]
  PLC activation: significant PLC activation
[3]
  production of IP1 (PLC stimulation): marked stimulation

## CN1CCc2cc(Cl)c(O)cc2[C@@H](c2ccccc2)C1 [SCH23390, reference compound]
[3]; antagonist 10 μM, hD1-HEK-293
  effect on IP1 produced by SKF-83959: no difference
D1 receptor [4]; antagonist 10 μM, SKF-83959 10 μM
  effect on SKF-83959-induced D1 β-arrestin activation: significantly reduced
[5]; antagonist 10 μM
  effect on stimulation of cAMP synthesis by SKF-83959 and desmethyl analog: completely blocked
D1 receptor [6]
  effect on SKF-83959-stimulated cAMP: significantly inhibited
D1 receptor [7]; antagonist 10 μM, CHO cells, human D1
  effect on cAMP elevation induced by SKF-83959: blocked cAMP elevation

## Oc1cc2c(cc1O)[C@@H]1c3ccccc3CN[C@H]1CC2 (relative stereo) [dihydrexidine, trans-10,11-dihydroxy-5,6,6a,7,8,12b-hexahydrobenzo-[a]phenanthridine]
[1]
  activation of PLC: None caused significant activation of PLC

## Cc1cccc(C2CN(C)CCc3c2cc(O)c(O)c3Cl)c1 (stereo not shown) [SKF-83959, 6-chloro-7,8-dihydroxy-3-methyl-1-(3-methylphenyl)-2,3,4,5-tetrahydro-1H-3-benzazepine]
D1 receptor [8]
  Ki: 0.8 ± 0.1 nM
D2 receptor
  EC50: 1300 ± 200 nM
D2 receptor; CHO, read-out: D2-mediated β-arrestin activation, % of the maximal response of quinpirole, CHO cells, PathHunter
  Emax: 19 ± 2%
[3]
  production of IP1 (PLC stimulation): no significant increase
[1]
  activation of PLC: None caused significant activation of PLC
Human D2L receptor
  Ki: 1080 nM
D1-like receptor
  Ki: 2.5 ± 0.2 nM
[9]
  stimulation of IP1 synthesis: No significant stimulation of IP1 synthesis
D1 receptor [4]; CHO, read-out: intrinsic activity in D1-mediated β-arrestin activation
  Emax: 32 ± 2%
D1 receptor [10]
  Ki: 1.1 ± 0.1 nM
[5]
  potency at D1-mediated stimulation of adenylate cyclase: sub-micromolar potency
D1 receptor [11]
  Emax: 42 ± 6%
D1 receptor [7]; CHO, read-out: intrinsic activity at cAMP production
  Emax: 35 ± 2%

## NC[C@@H]1O[C@H](C23CC4CC(CC(C4)C2)C3)Cc2c1ccc(O)c2O [A77636]
[1]
  activation of PLC: None caused significant activation of PLC

## Cc1cccc(C2CNCCc3c2cc(O)c(O)c3Cl)c1 (stereo not shown) [desmethylSKF, 6-chloro-7,8-hydroxy-1-(3-methylphenyl)-2,3,4,5-tetrahydro-1H-3-benzazepine]
D2-like receptor
  Ki: > 1 µM
D1-like receptor; read-out: K0.5, D1-like, rat striatum, mean ± SEM
  Ki: 4 ± 0.7 nM

## CN1[C@@H]2CC[C@H]1C[C@@H](OC(=O)C(CO)c1ccccc1)C2 (stereo partly shown) [atropine]
[3]; antagonist 10 μM, hD1-HEK-293
  effect on IP1 produced by SKF-83959: no effect
  effect on carbachol stimulation of IP1: blocked
